From ChEMBL document CHEMBL4316593 (Eur J Med Chem, 2019)
Calls of active or inactive are those of the source. No cut-off for these calls is given here.

Assays:
[1] = test system: LN-229; experiment: Cell cycle arrest in human LN229 cells assessed as increase in accumulation at G1-phase at cytotoxic IC50 measured after 48 hrs by propidium iodide staining based fluorescence cell imaging analysis; format: functional
How it was run: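 Cell cycle by PI staining. Cells seeded at 1×10^6 and grown overnight at 37°C, 5% CO₂, then exposed for 48hrs at their IC₅₀ concentration, with DMSO and cisplatin controls. Cells were trypsinized, washed in cold PBS and fixed in 70% ethanol at 4°C for 30 min. They were stained with PI in Triton X-100/RNase for 15 min at 37°C and imaged by fluorescence microscopy. Reported as mean ± S.E.M of triplicates.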

[2] = test system: U-87 MG; experiment: Cell cycle arrest in human U87 cells assessed as change in CDKN1A gene expression at cytotoxic IC50 measured after 48 hrs […] relative to control; format: functional, U-87MG ATCC
How it was run: (§1)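 U87 expression profiling. Cells incubated 48hrs at 37°C, 5% CO₂ with the IC₅₀ concentration, alongside a cisplatin and an untreated control, in triplicate. RNA was isolated by one common protocol and profiled. DEGs were called with DESeq2 (q < 0.05, fold change > 1.5) and expressed as fold change versus untreated.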

[3] = test system: U-87 MG; experiment: Induction of DNA damage in human U87 cells assessed as change in E2F7 gene expression at cytotoxic IC50 measured after 48 hrs […] relative to control; format: functional, U-87MG ATCC; how it was run: as §1
[4] = test system: U-87 MG; experiment: Induction of DNA damage in human U87 cells assessed as change in CDK1 gene expression at cytotoxic IC50 measured after 48 hrs […] relative to control; format: functional, U-87MG ATCC; how it was run: as §1
[5] = test system: U-87 MG; experiment: Induction of apoptosis in human U87 cells assessed as change in JUN gene expression at cytotoxic IC50 measured after 48 hrs […] relative to control; format: functional, U-87MG ATCC
How it was run: (§2)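 U87 cells grown in MEM with 10% FBS at 37°C, 5% CO2. Cells exposed to IC50 of test compound for 48 hrs, alongside untreated and cisplatin controls, each condition in triplicate. RNA isolated and profiled; differential expression called with DESeq2 (q-value < 0.05, fold change > 1.5), fold change versus untreated.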

[6] = test system: U-87 MG; experiment: Induction of apoptosis in human U87 cells assessed as change in FAS gene expression at cytotoxic IC50 measured after 48 hrs […] relative to control; format: functional, U-87MG ATCC; how it was run: as §2
[7] = test system: U-87 MG; experiment: Induction of apoptosis in human U87 cells assessed as change in ITPR2 gene expression at cytotoxic IC50 measured after 48 hrs […] relative to control; format: functional, U-87MG ATCC; how it was run: as §2
[8] = Inhibition of RTK/PI3K/AKT/mTOR signaling in human U87 cells assessed as down regulation of GPATCH11 gene expression at cytotoxic IC50 measured after 48 hrs relative to control; format: cell-based; conditions: U-87MG ATCC; how it was run: as §2
[9] = Inhibition of RTK/PI3K/AKT/mTOR signaling in human U87 cells assessed as down regulation of ATP6V0D1 gene expression at cytotoxic IC50 measured after 48 hrs relative to control; format: cell-based; conditions: U-87MG ATCC; how it was run: as §2
[10] = Inhibition of RTK/PI3K/AKT/mTOR signaling in human U87 cells assessed as down regulation of HELLS gene expression at cytotoxic IC50 measured after 48 hrs relative to control; format: cell-based; conditions: U-87MG ATCC; how it was run: as §2
[11] = Inhibition of RTK/PI3K/AKT/mTOR signaling in human U87 cells assessed as down regulation of CCDC186 gene expression at cytotoxic IC50 measured after 48 hrs relative to control; format: cell-based; conditions: U-87MG ATCC; how it was run: as §2
[12] = Inhibition of RTK/PI3K/AKT/mTOR signaling in human U87 cells assessed as down regulation of BRMS1 gene expression at cytotoxic IC50 measured after 48 hrs relative to control; format: cell-based; conditions: U-87MG ATCC; how it was run: as §2
[13] = Inhibition of RTK/PI3K/AKT/mTOR signaling in human U87 cells assessed as down regulation of PHIP gene expression at cytotoxic IC50 measured after 48 hrs relative to control; format: cell-based; conditions: U-87MG ATCC
How it was run: (§3)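 Cells were exposed for 48hrs at 37°C in humidified 5% CO₂ to the compound at its previously determined IC₅₀, with Cisplatin at its IC₅₀ and an untreated negative control alongside. Each condition was run in triplicate. RNA was isolated from all samples by the same protocol. Genes were called differentially expressed by DESeq2 at q-value < 0.05 and fold change > 1.5.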

[14] = Inhibition of RTK/PI3K/AKT/mTOR signaling in human U87 cells assessed as down regulation of ZNF106 gene expression at cytotoxic IC50 measured after 48 hrs relative to control; format: cell-based; conditions: U-87MG ATCC; how it was run: as §3
[15] = Inhibition of RTK/PI3K/AKT/mTOR signaling in human U87 cells assessed as down regulation of SOD2 gene expression at cytotoxic IC50 measured after 48 hrs relative to control; format: cell-based; conditions: U-87MG ATCC; how it was run: as §3
[16] = Inhibition of RTK/PI3K/AKT/mTOR signaling in human U87 cells assessed as down regulation of USP47 gene expression at cytotoxic IC50 measured after 48 hrs relative to control; format: cell-based; conditions: U-87MG ATCC; how it was run: as §3
[17] = Inhibition of RTK/PI3K/AKT/mTOR signaling in human U87 cells assessed as down regulation of DEF8 gene expression at cytotoxic IC50 measured after 48 hrs relative to control; format: cell-based; conditions: U-87MG ATCC; how it was run: as §2
[18] = Inhibition of RTK/PI3K/AKT/mTOR signaling in human U87 cells assessed as down regulation of NFIL3 gene expression at cytotoxic IC50 measured after 48 hrs relative to control; format: cell-based; conditions: U-87MG ATCC; how it was run: as §3
[19] = Inhibition of RTK/PI3K/AKT/mTOR signaling in human U87 cells assessed as up regulation of ZNF395 gene expression at cytotoxic IC50 measured after 48 hrs relative to control; format: cell-based; conditions: U-87MG ATCC
[20] = Inhibition of RTK/PI3K/AKT/mTOR signaling in human U87 cells assessed as up regulation of PLD6 gene expression at cytotoxic IC50 measured after 48 hrs relative to control; format: cell-based; conditions: U-87MG ATCC; how it was run: as §3
[21] = Inhibition of RTK/PI3K/AKT/mTOR signaling in human U87 cells assessed as up regulation of erythrocyte membrane protein band 4.1 gene expression at cytotoxic IC50 measured after 48 hrs relative to control; format: cell-based
[22] = Inhibition of RTK/PI3K/AKT/mTOR signaling in human U87 cells assessed as up regulation of MRG domain binding protein gene expression at cytotoxic IC50 measured after 48 hrs relative to control; format: cell-based; conditions: U-87MG ATCC; how it was run: as §3
[23] = Inhibition of RTK/PI3K/AKT/mTOR signaling in human U87 cells assessed as up regulation of single Ig and TIR domain containing gene expression at cytotoxic IC50 measured after 48 hrs relative to control; format: cell-based; conditions: U-87MG ATCC
[24] = Inhibition of RTK/PI3K/AKT/mTOR signaling in human U87 cells assessed as up regulation of NCOR2 gene expression at cytotoxic IC50 measured after 48 hrs relative to control; format: cell-based; conditions: U-87MG ATCC; how it was run: as §3
[25] = Inhibition of RTK/PI3K/AKT/mTOR signaling in human U87 cells assessed as up regulation of KDM5B gene expression at cytotoxic IC50 measured after 48 hrs relative to control; format: cell-based; conditions: U-87MG ATCC; how it was run: as §3
[26] = Inhibition of RTK/PI3K/AKT/mTOR signaling in human U87 cells assessed as up regulation of NARS gene expression at cytotoxic IC50 measured after 48 hrs relative to control; format: cell-based; conditions: U-87MG ATCC; how it was run: as §3
[27] = Inhibition of RTK/PI3K/AKT/mTOR signaling in human U87 cells assessed as up regulation of RHOA gene expression at cytotoxic IC50 measured after 48 hrs relative to control; format: cell-based; conditions: U-87MG ATCC; how it was run: as §3

## CC(=O)C(=NNc1ccccc1C#N)C(C)=O
[1]
  Activity: Active
[2]
  fold change (FC): 1.296
[3]
  fold change (FC): 2.057
[4]
  fold change (FC): 1.569
[5]
  log2FC: -3.064
[6]
  log2FC: 3.514
[7]
  log2FC: -3.745
[8]
  log2FC: -1.69
[9]
  log2FC: -1.21
[10]
  log2FC: -1.06
[11]
  log2FC: -0.865
[12]
  log2FC: -0.813
[13]
  log2FC: -0.753
[14]
  log2FC: -0.749
[15]
  log2FC: -0.617
[16]
  log2FC: -0.615
[17]
  log2FC: -0.591
[18]
  log2FC: -0.44
[19]
  log2FC: 1.89
[20]
  log2FC: 1.77
[21]
  log2FC: 1.26
[22]
  log2FC: 0.97
[23]
  log2FC: 0.676
[24]
  log2FC: 0.558
[25]
  log2FC: 0.553
[26]
  log2FC: 0.53
[27]
  log2FC: 0.32
